ChEMBL document CHEMBL1781963, “Discovery of novel hepatoselective HMG-CoA reductase inhibitors for treating hypercholesterolemia: a bench-to-bedside case study on tissue selective drug distribution” (Bioorg Med Chem Lett, 2011)

Legend:
[1] = tested on: Homo sapiens; test: Inhibition of HMG-CoA reductase in human assessed as decrease in LDL-cholesterol level in plasma at 10 mg administered qd for 14 days relative to control; format: functional
[2] = tested on: Plasma; test: fAUC (0 to infinity) in human plasma at 80 mg administered as single dose; format: ADME, cell-free
How it was run: (§1)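 Phase 1 single ascending oral dose in healthy volunteers, with N per dose group. Total plasma Cmax and AUC(0-∞) were measured. Free-drug exposures were derived from these using plasma protein binding (human plasma fu measured at 0.5 μg/mL).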

[3] = Half life in dog at 1 mg/kg, iv; format: ADME, organism-based, Canis lupus familiaris; parameters: dose 1 mg/kg, route intravenous; settings: in vivo
How it was run: (§2)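 Intravenous 1 mg/kg dose in rat or dog. Terminal half-life was derived from plasma concentrations and is reported as the geometric mean of n = 2 animals per group.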

[4] = Terminal half life in human plasma at 5 mg administered as single dose; format: ADME, cell-free; settings: read-out: beta t1/2 (converted)
[5] = Systemic plasma clearance in rat at 1 mg/kg, iv; format: ADME, organism-based; parameters: dose 1 mg/kg, route intravenous
How it was run: (§3)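 Rat and dog given 1 mg/kg iv, or po at 10 mg/kg (rat) or 5 mg/kg (dog). Plasma sampled to 24 h. AUC(0-24) as free drug using plasma protein binding values. Geometric mean of n = 2 animals/group; dog po n = 3 or n = 1.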

[6] = tested on: Homo sapiens; test: Inhibition of HMG-CoA reductase in human assessed as decrease in AUC (0 to 72 hrs) of mevalonate level in plasma at 40 mg administered as single dose relative to control; format: functional
[7] = AUC (0 to infinity) in human plasma at 40 mg administered as single dose; format: ADME, cell-free; parameters: dose 40 mg, time infinity
How it was run: (§4)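 Phase 1 single ascending oral dose in healthy volunteers, about 5–6 subjects per dose. Total plasma drug Cmax and AUC(0-∞) were measured. Free-drug exposures were derived using plasma protein binding.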

[8] = tested on: Plasma; test: fAUC (0 to infinity) in human plasma at 40 mg administered as single dose; format: ADME, cell-free; how it was run: as §1
[9] = Terminal half life in human plasma at 40 mg administered as single dose; format: ADME, cell-free; settings: read-out: beta t1/2 (converted)
[10] = molecular target: T1, 3-hydroxy-3-methylglutaryl-coenzyme A reductase (Rattus norvegicus, UniProt P51639); test: Inhibition of HMG-CoA reductase in Sprague-Dawley rat liver microsomes using [14C]HMG-CoA as substrate preincubated for 0.5 hrs before substrate addition measured after 0.75 hrs by beta scintillation counting; parameters: species or system Microsome
T1 sequence (P51639 whole entry): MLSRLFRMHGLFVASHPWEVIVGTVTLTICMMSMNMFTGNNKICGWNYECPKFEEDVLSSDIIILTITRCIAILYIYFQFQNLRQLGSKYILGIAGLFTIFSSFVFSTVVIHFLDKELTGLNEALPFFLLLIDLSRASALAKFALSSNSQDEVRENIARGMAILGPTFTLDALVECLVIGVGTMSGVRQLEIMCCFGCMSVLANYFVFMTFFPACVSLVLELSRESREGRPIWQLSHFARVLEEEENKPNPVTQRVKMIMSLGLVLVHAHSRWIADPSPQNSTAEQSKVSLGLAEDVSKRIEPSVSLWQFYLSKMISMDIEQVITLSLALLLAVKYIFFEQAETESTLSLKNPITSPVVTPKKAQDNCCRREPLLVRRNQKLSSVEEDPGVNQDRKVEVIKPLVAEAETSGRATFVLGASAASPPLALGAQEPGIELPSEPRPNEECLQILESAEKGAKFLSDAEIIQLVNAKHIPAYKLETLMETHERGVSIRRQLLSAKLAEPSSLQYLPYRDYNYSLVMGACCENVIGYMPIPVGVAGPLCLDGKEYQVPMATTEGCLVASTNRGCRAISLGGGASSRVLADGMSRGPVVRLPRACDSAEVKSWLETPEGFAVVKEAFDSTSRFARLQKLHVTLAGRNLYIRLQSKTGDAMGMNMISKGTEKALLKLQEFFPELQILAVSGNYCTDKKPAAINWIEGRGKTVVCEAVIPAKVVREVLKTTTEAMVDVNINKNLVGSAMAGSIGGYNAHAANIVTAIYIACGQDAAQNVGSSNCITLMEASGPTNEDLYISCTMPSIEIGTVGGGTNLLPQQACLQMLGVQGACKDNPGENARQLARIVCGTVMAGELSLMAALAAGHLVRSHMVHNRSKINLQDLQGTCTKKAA
How it was run: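 Enzyme inhibition was measured in an HMG-CoA reductase preparation from rat microsomes. IC50 is reported as mean ± SEM of n ≥ 2 independent determinations.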

[11] = Half life in rat at 1 mg/kg, iv; format: ADME, organism-based; parameters: dose 1 mg/kg, route intravenous; settings: in vivo; how it was run: as §2
[12] = tested on: Plasma; test: fCmax in human plasma at 20 mg administered as single dose; format: ADME, cell-free; how it was run: as §1
[13] = tested on: Homo sapiens; test: Inhibition of HMG-CoA reductase in human assessed as decrease in AUC (0 to 24 hrs) of mevalonate level in plasma at 5 mg administered as single dose relative to control; format: functional
[14] = tested on: Canis familiaris; test: fCmax in dog at 5 mg/kg, po; format: ADME, organism-based, Canis lupus familiaris; parameters: dose 5 mg/kg, route oral; settings: in vivo
How it was run: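 Single po dose: rat 10 mg/kg (n = 2), dog 5 mg/kg (n = 1 or 3 animals). Values are geometric means. Cmax is given as free drug concentration using plasma protein binding values, which were determined at 0.5 μg/mL.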

[15] = tested on: Plasma; test: fCmax in human plasma at 1 mg administered as single dose; format: ADME, cell-free; how it was run: as §1
[16] = Systemic plasma clearance in dog at 1 mg/kg, iv; format: ADME, organism-based, Canis lupus familiaris; parameters: dose 1 mg/kg, route intravenous; how it was run: as §3
[17] = AUC (0 to infinity) in human plasma at 160 mg administered as single dose; format: ADME, cell-free; parameters: dose 160 mg, time infinity; how it was run: as §4
[18] = tested on: Rattus norvegicus; test: fAUC (0 to 24 hrs) in rat at 1 mg/kg, iv; format: ADME, organism-based; parameters: dose 1 mg/kg, route intravenous; settings: in vivo; how it was run: as §3
[19] = tested on: Liver; test: Ratio of fAUC (0 to 24 hrs) in liver to plasma in Sprague-Dawley rat at 25 mg/kg, po; format: ADME, organism-based; parameters: dose 25 mg/kg, route oral; settings: other tissue
How it was run: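 Sprague-Dawley rats given a single oral dose (10 or 25 mg/kg). Free drug measured in liver and plasma at 0, 0.5, 1, 2, 3, 4, 7 and 24 h, n = 3/time point.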

[20] = Fraction unbound in dog plasma at 0.5 ug/ml; format: ADME, cell-free, Canis lupus familiaris
How it was run: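 Unbound fraction in rat, dog or human plasma, measured at a drug concentration of 0.5 μg/mL.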

[21] = tested on: Rattus norvegicus; test: fAUC (0 to 24 hrs) in rat at 10 mg/kg, po; format: ADME, organism-based; parameters: dose 10 mg/kg, route oral; settings: in vivo; how it was run: as §3
[22] = tested on: Syrian golden hamster; test: Inhibition of cholesterol synthesis in golden syrian hamster assessed as reduction of [14C]-cholesterol level at 10 mg/kg, po followed by 3 hrs after treated with 80 uCi, ip of [14C]-sodium acetate measured after 5 hrs by liquid scintillation counting relative to control; format: functional; settings: Mesocricetus auratus
How it was run: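 Separate hamster groups dosed po at 10 mg/kg at t = 0 h. 14C sodium acetate ip at t = 3 h, blood 14C cholesterol at t = 5 h. Percent change vs untreated controls, n = 8/group.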

[23] = tested on: Plasma; test: fAUC (0 to infinity) in human plasma at 240 mg administered as single dose; format: ADME, cell-free; how it was run: as §1
[24] = Cmax in human plasma at 10 mg administered as single dose; format: ADME, organism-based; parameters: dose 10 mg; how it was run: as §4
[25] = Cmax in human plasma at 240 mg administered as single dose; format: ADME, organism-based; parameters: dose 240 mg; how it was run: as §4
[26] = Terminal half life in human plasma at 240 mg administered as single dose; format: ADME, cell-free; settings: read-out: beta t1/2 (converted)
[27] = tested on: Plasma; test: fCmax in human plasma at 120 mg administered as single dose; format: ADME, cell-free; how it was run: as §1

| half-life [3] [h] | clearance [5] [mL/min/kg] | AUC(0-inf) [7] [ng·h/mL] | fAUC [8] [ng·h/mL] | half-life [9] [h] | IC50 [10] [nM] | half-life [11] [h] | fCmax [14] [ng/mL] | clearance [16] [mL/min/kg] | fAUC [18] [ng·h/mL] | fraction unbound at 0.5 ug/ml [20] | fAUC [21] [ng·h/mL] | Structure (SMILES) | inhibition (INH) [6] [%] | further results |
| --- | --- | --- | --- | --- | --- | --- | --- | --- | --- | --- | --- | --- | --- | --- |
|  |  |  |  |  |  |  |  |  |  |  |  | CC(C)c1nc(N(C)S(C)(=O)=O)nc(-c2ccc(F)cc2)c1/C=C/[C@@H](O)C[C@@H](O)CC(=O)O [ROSUVASTATIN] |  | inhibition (INH) [1]: 41.3% |
| 0.78 | 27 | 5110 | 261 | 8.57 | 1 | 0.34 | 51.5 | 19 | 10 | 0.032 | 6.4 | Cc1ccc(CNC(=O)c2nn(-c3ccc(F)cc3)c(CC[C@@H](O)C[C@@H](O)CC(=O)O)c2C(C)C)cc1 | -3 | fAUC [2]: 602 ng·h/mL; half-life [4]: 4.54 h; fCmax [12]: 37.7 ng/mL; inhibition (INH) [13]: -13%; fCmax [15]: 1.71 ng/mL; AUC(0-inf) [17]: 25000 ng·h/mL; Ratio [19]: 128 |
| 0.27 | 39 | 6.27 | 1.81 | 3.22 | 1.2 | 0.43 | 5.4 | 25 | 83 | 0.43 | 2.7 | O=C([O-])C[C@H](O)C[C@H](O)CCn1c(-c2ccc(F)cc2)nc(C(=O)NCc2cccc(F)c2)c1C1CC1.[Na+] | -19 | inhibition in vivo at 10 mg/kg [22]: -43%; fAUC [23]: 7.89 ng·h/mL; Cmax [24]: 0.355 ng/mL; Cmax [25]: 9.27 ng/mL; half-life [26]: 4.06 h; fCmax [27]: 0.96 ng/mL |
